This is an account of results in ChEMBL document CHEMBL1158800, “Antineoplastic agents. 545. Isolation and structure of turbostatins 1-4 from the Asian marine mollusk Turbo stenogyrus” (2005).

For orientation: GI50 means the concentration that inhibits growth by half.

≈ marks a conversion by molar mass, not a printed value.

Holding throughout (type): functional
Assay [1] deals with P388. The assay is described as follows: Growth inhibition of mouse P388 cells after 48 hrs by particle counting method. Conditions: P388, 48 h. In a few lines: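 Murine P388 lymphocytic leukemia cells in 10% horse serum/Fisher medium, preincubated 24 hrs. Serial dilutions of the compounds were added and cells grown 48 hrs. Cell numbers were counted with a Z1 Coulter particle counter, and the ED50 for growth inhibition was calculated.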

Assay [2] is described as follows: Growth inhibition of human MXPC3 cells after 48 hrs by particle counting method. To be noted: MXPC3, 48 h.
Another assay deals with MCF7. Briefly: Growth inhibition of human MCF7 cells after 48 hrs by particle counting method. Conditions: MCF7, 48 h.
The next assay relates to SF-268. Briefly: Growth inhibition of human SF268 cells after 48 hrs by particle counting method. To be noted: SF-268, 48 h.
In a further assay the test system is NCI-H460. The assay is described as follows: Growth inhibition of human NCI-H460 cells after 48 hrs by particle counting method. Conditions: NCI-H460, 48 h.
The subject of another assay is KM-20L2. The assay is described as follows: Growth inhibition of human KM20L2 cells after 48 hrs by particle counting method. Conditions: KM-20L2, 48 h.
The subject of the next assay is DU-145. Briefly: Growth inhibition of human DU145 cells after 48 hrs by particle counting method. Conditions: DU-145, 48 h.
In assay [3] the test system is P388. Briefly: In vivo antitumor activity against mouse P388 cells at 4 to 800 mg/ kg. To be noted: dose mg/ kg 4-800.

In the case of `CCCCCCCCCCC/C=C/[C@@H](O)[C@H](CO[C@@H]1O[C@H](CO)[C@H](O)[C@H](O)[C@H]1O)NC(=O)CCCCCCCCCCCCCCCCC` [TURBOSTATIN 4], the 50% growth inhibitory concentration (GI50) in the assay with P388 [1] stood at 0.29 µg/mL (≈ 0.414 µM); in assay [2], 0.93 µg/mL (≈ 1.33 µM); with MCF7, 0.44 µg/mL (≈ 0.629 µM); in the assay on SF-268 it was 1.5 µg/mL (≈ 2.14 µM); in the assay on NCI-H460 it was 0.49 µg/mL (≈ 0.7 µM); in the assay on KM-20L2 it was 0.41 µg/mL (≈ 0.586 µM). Further, in the assay with DU-145, growth was halved (GI50) at 2.6 µg/mL (≈ 3.71 µM).

For the compound `CCCCCCCCCCC/C=C/[C@@H](O)[C@H](CO[C@@H]1O[C@H](CO)[C@@H](O)[C@H](O)[C@H]1O)NC(=O)CCCCCCCCCCCCCCCCC` [TURBOSTATIN 2], the GI50 was determined as 0.15 µg/mL (≈ 0.214 µM) with P388 [1]; 1 µg/mL (≈ 1.43 µM) in assay [2]; 0.39 µg/mL (≈ 0.557 µM) in the assay with MCF7; 1.9 µg/mL (≈ 2.71 µM) in the assay with SF-268; 0.53 µg/mL (≈ 0.757 µM) in the assay on NCI-H460; 0.35 µg/mL (≈ 0.5 µM) in the assay with KM-20L2. The compound also showed a GI50 with DU-145 of 1.7 µg/mL (≈ 2.43 µM).

`NCCS(=O)(=O)O` [TAURINE] displayed a T/C in the assay with P388 [3] of 123.

Regarding `CCCCCCCCCCC/C=C/[C@@H](O)[C@H](CO[C@@H]1O[C@H](CO)[C@H](O)[C@H](O)[C@H]1O)NC(=O)CCCCCCCCCCCCCCC` [TURBOSTATIN 3], the concentration for 50% growth inhibition (GI50) with P388 [1] was 0.25 µg/mL (≈ 0.372 µM); in assay [2] it was 1.6 µg/mL (≈ 2.38 µM); with MCF7, 0.48 µg/mL (≈ 0.714 µM); with SF-268, 1.9 µg/mL (≈ 2.83 µM); in the assay on NCI-H460 it was 0.55 µg/mL (≈ 0.818 µM); with KM-20L2 it was 0.48 µg/mL (≈ 0.714 µM). The GI50 with DU-145 came to 2.6 µg/mL (≈ 3.87 µM).

In the case of `CCCCCCCCCCC/C=C/[C@@H](O)[C@H](CO[C@@H]1O[C@H](CO)[C@@H](O)[C@H](O)[C@H]1O)NC(=O)CCCCCCCCCCCCCCC` [TURBOSTATIN 1], the GI50 in the assay with P388 [1] came to 0.27 µg/mL (≈ 0.402 µM); in assay [2] it was 0.71 µg/mL (≈ 1.06 µM); in the assay on MCF7, 0.44 µg/mL (≈ 0.655 µM); in the assay with SF-268 it was 0.98 µg/mL (≈ 1.46 µM); in the assay on NCI-H460, 0.34 µg/mL (≈ 0.506 µM); in the assay on KM-20L2, 0.35 µg/mL (≈ 0.521 µM). This compound returned a concentration for 50% growth inhibition (GI50) with DU-145 of 1.6 µg/mL (≈ 2.38 µM).
